Experimental data taken from ChEMBL document CHEMBL1133693, “Peptide and peptide mimetic inhibitors of antigen presentation by HLA-DR class II MHC molecules. Design, structure-activity relationships, and X-ray crystal structures” (J Med Chem, 2000).
Non-standard residues stand in square brackets, D forms with d. Residues, ends and D or L forms follow the SMILES beside them. Cha = N[C@@H](CC1CCCCC1)C(=O)O; NMeL = CN[C@@H](CC(C)C)C(=O)O; NMeA = CN[C@@H](C)C(=O)O

Legend:
[1] = Degradation half-time was evaluated; format: ADME
Method in brief: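 Each test peptide at 1.0 mg/mL in pH 6.0 phosphate buffer (88 mM KH2PO4, 12 mM Na2HPO4, 1.33 mM EDTA, 2.0 mM cysteine, internal standard) was prewarmed to 32 °C. Cathepsin B was preactivated 5 min at 37 °C and added at 0.3 U per micromole of compound. Half-time from ln(A0 − A) vs time, t1/2 = 0.693/k.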

Cathepsin B (Bos taurus) = Cathepsin B (Bos taurus) (UniProt P07688); assay: Percent of original compound remaining with cathepsin B after incubation for 4 hrs was determined by HPLC
[2] = Mean relative potency is the ratio of potencies of 'Ac-(Cha)RAMASL-NH2' and compound, to inhibit MHC class II DRB1*0101
Method in brief: (§1)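 Scintillation proximity competition assay. Test compounds competed against the radioligand, and bound counts were read by scintillation. Ac-(Cha)RAMASL-NH2 was run as standard competitor in every run. Potency is the ratio of standard IC50 to compound IC50.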

T-cell [3] = assay: T-cell inhibitory potency relative to the IC50 of a(Cha)AAAKTAAAAa-NH2 in MHC class II DRB1*0401; format: functional, Homo sapiens
[4] = Mean relative potency is the ratio of potencies of 'Ac-(Cha)RAMASL-NH2' and compound, to inhibit MHC class II DRB1*0404; method in brief: as §1
T-cell [5] = assay: T-cell inhibitory potency relative to the IC50 of a(Cha)AAAKTAAAAa-NH2 iMHC class II DRB1*0101; format: functional, Homo sapiens
[6] = Mean relative potency is the ratio of potencies of 'Ac-(Cha)RAMASL-NH2' and compound, to inhibit MHC class II DRB1*0401; method in brief: as §1
T-cell [7] = assay: T-cell inhibitory potency relative to the IC50 of a(Cha)AAAKTAAAAa-NH2 MHC class II DRB1*0101; format: functional, Homo sapiens

With CSCC[C@H](NC(=O)[C@H](C)N(C)C(=O)[C@H](CCCN=C(N)N)NC(=O)[C@H](CC1CCCCC1)NC(C)=O)C(=O)N(C)[C@@H](C)C(=O)N[C@@H](CO)C(=O)N(C)[C@@H](CC(C)C)C(N)=O (Ac-[Cha]R[NMeA]M[NMeA]S[NMeL]-NH2) the half-life [1] was 10700 min and the % remaining (Cathepsin B (Bos taurus)) was 99%.
CSCC[C@H](NC(=O)[C@H](C)NC(=O)[C@H](CCCN=C(N)N)NC(=O)[C@H](CC1CCCCC1)NC(C)=O)C(=O)N[C@@H](C)C(=O)N[C@@H](CO)C(=O)N[C@@H](CC(C)C)C(N)=O (Ac-[Cha]RAMASL-NH2) gave a Mean relative potency [2] of 1, a half-life [1] of 3 min and a T-cell inhibition (T-cell [3]) of 0. The Mean relative potency [4] was 1, the T-cell inhibition (T-cell [5]) was 0.12 and the Mean relative potency [6] was 1. The % remaining (Cathepsin B (Bos taurus)) was 0%.
With CSCC[C@H](NC(=O)[C@H](C)NC(=O)[C@H](CCCN=C(N)N)NC(=O)[C@H](CC1CCCCC1)NC(C)=O)C(=O)N(C)[C@@H](C)C(=O)N[C@@H](CO)C(=O)N(C)[C@@H](CC(C)C)C(N)=O (Ac-[Cha]RAM[NMeA]S[NMeL]-NH2) the half-life [1] was 4.8 min and the % remaining (Cathepsin B (Bos taurus)) was 0%.
Compound CSCC[C@H](NC(=O)[C@H](C)NC(=O)[C@H](CCCN=C(N)N)NC(=O)[C@H](CC1CCCCC1)NC(C)=O)C(=O)N[C@@H](C)C(=O)N[C@@H](CO)C(=O)N(C)[C@@H](CC(C)C)C(N)=O has a half-life [1] of 4.6 min.
In the case of CSCC[C@H](NC(=O)[C@H](C)NC(=O)[C@H](CCCN=C(N)N)NC(=O)[C@H](CC1CCCCC1)NC(C)=O)C(=O)N(C)[C@@H](C)C(=O)N[C@@H](CO)C(=O)N[C@@H](CC(C)C)C(N)=O (Ac-[Cha]RAM[NMeA]SL-NH2), the Mean relative potency [2] is reported as 1.22, the half-life [1] is reported as 7.3 min and the Mean relative potency [6] is reported as 0.6. The % remaining (Cathepsin B (Bos taurus)) was 0%.
In the case of CSCC[C@@H](NC(=O)[C@H]1Cc2ccccc2CN1C(=O)[C@H](CCCN=C(N)N)NC(=O)[C@H](CC1CCCCC1)NC(C)=O)C(=O)N1CCC(c2ccccc2)[C@@H]1C(=O)N[C@@H](CO)C(=O)N(C)[C@@H](CC(C)C)C(N)=O (stereo partly specified), the Mean relative potency [2] is reported as 0.49, the T-cell inhibition (T-cell [3]) is reported as 2.7 and the Mean relative potency [6] is reported as 0.22. The T-cell inhibition (T-cell [7]) was 2.5 and the % remaining (Cathepsin B (Bos taurus)) was 116%.
